This is an account of results in ChEMBL document CHEMBL1140410, “Discovery of the novel antithrombotic agent 5-chloro-N-({(5S)-2-oxo-3- [4-(3-oxomorpholin-4-yl)phenyl]-1,3-oxazolidin-5-yl}methyl)thiophene- 2-carboxamide (BAY 59-7939): an oral, direct factor Xa inhibitor” (J Med Chem, 2005).

SMILES strings stand for the structures.

The species entered for data set [1] is Rattus norvegicus. Description: In vitro inhibitory concentration of compound required to double the time to fibrin formation upon incubation with rat plasma for 10 minutes at 37 degrees C. It counts as functional. An outline of the steps:
(§1)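 Inhibitor at increasing concentrations, or solvent, added to plasma and incubated 10 min at 37 °C. PT then measured in a coagulometer using commercial kits and compared with control plasma. Value is the concentration that doubles time to fibrin formation.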

Data set [2] can be described thus: Oral bioavailability in rat. The data set is classed as ADME, organism-based. The note with it: in vivo.
The nature of data set [3]: Plasma clearance in wistar rats after intravenous administration of the compound at a dose of 1 mg/kg. As to conditions: rat. It counts as ADME, organism-based. Set-up: dose 1 mg/kg, route intravenous. A digest of the protocol: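 Rats given 1 mg kg-1 iv in EtOH/PEG400 (1:9), 1 mL kg-1.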
Data set [4] is described as follows: Half-life after intravenous administration to rats. It counts as ADME, organism-based. As to conditions: rat, in vivo.
Data set [5] is described as follows: Fraction of unbound compound in rat plasma. The data set is classed as ADME, cell-free. An outline of the steps: (§2)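 Equilibrium dialysis of [14C]-labelled compound in plasma at targets of 0.1–100 mg L-1. Spiked plasma preincubated 15 min at 37 °C, then dialyzed 1 h at 37 °C against PBS pH 7.4 across a cellulose membrane. Radioactivity in buffer and plasma counted by LSC; fu = cu/c × 100.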

In data set [6] the test system is Rattus norvegicus. Description: In vivo antithrombotic activity of compound in the arteriovenous shunt model in anesthetized rats after peroral administration. The data set is classed as functional. The note with it: po. An outline of the steps: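 Anesthetized rats, AV shunt from right carotid artery to left jugular vein, containing a nylon thread folded into a 20 mm double string. Compound in solutol/ethanol/water (40%/10%/50% v/v/v), or vehicle, dosed orally 90 min before thrombus induction. Shunt opened for 15 min, then the thread with thrombus was removed and weighed.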

Data set [7] has as its system Rattus norvegicus. Description: In vivo antithrombotic activity of compound in the arteriovenous shunt model in anesthetized rats after intravenous administration. It counts as functional. An outline of the steps: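 Anesthetized rats with a carotid artery to jugular vein shunt: PE-60 catheters joined by a 30 mm PE-160 tube holding a rough nylon thread folded into a 20 mm double string. Compound in PEG/water/glycerol (996 g/100 g/60 g), or vehicle, given as iv bolus into a tail vein 10 min before thrombus induction. Shunt open 15 min; thread with thrombus withdrawn and weighed.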

Data set [8] is described as follows: Apparent volume of distribution at equilibrium after intravenous administration in rats. It counts as ADME, organism-based. The note with it: rat, in vivo, read-out: Vss.
For data set [9], the target named is T1, Coagulation factor X (Homo sapiens, UniProt P00742). Description: In vitro inhibition of human coagulation factor Xa after incubation for 10 min at 25 degree C.
Data set [10] deals with T1, Coagulation factor X. Description: In vitro inhibitory concentration of compound required to double the time to fibrin formation upon incubation with human plasma for 10 minutes at 37 degrees C. It counts as functional, cell-free. A digest of the protocol: as §1
Data set [11] is described as follows: Bioavailability in female Beagle dog is the mean value of AUCnorm perorally to AUCnorm intravenously. It counts as ADME, organism-based, Canis lupus familiaris. As to conditions: in vivo, po. An outline of the steps:
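Female beagle dogs dosed po at 0.3, 1 and 3 mg kg-1, 1 mL kg-1. Bioavailability = AUCnorm after oral dosing divided by AUCnorm after iv 0.3 or 1.0 mg kg-1 infusion.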

A short description of data set [12]: Mean plasma clearance in wistar rats after intravenous administration of the compound at a dose of 1 and 3 mg/kg. As to conditions: rat. It counts as ADME, organism-based. Details: dose 3 mg/kg, route intravenous. A digest of the protocol:
(§3)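 Rats given 1 and 3 mg kg-1 iv in PEG400/water (6:4), 5 mL kg-1. Values are means over both doses.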

Data set [13] in a line: Mean plasma clearance in female Beagle dogs after intravenous administration of the compound at a dose of 0.3 and 1 mg/kg. The note with it: dog. Set-up: dose 1 mg/kg, route intravenous. It counts as ADME, organism-based, Canis lupus familiaris.
Data set [14] is described as follows: Fraction of unbound compound in female Beagle dog plasma. The data set is classed as ADME, cell-free, Canis lupus familiaris. The note with it: read-out: Fraction free drug in plasma. An outline of the steps:
as §2

Data set [15] in a line: Mean half-life after intravenous administration to rats at a dose of 1 and 3 mg/kg. The data set is classed as ADME, organism-based. Set-up: dose 3 mg/kg, route intravenous. The note with it: rat, in vivo. A digest of the protocol: as §3
Data set [16] in a line: Mean half-life after intravenous administration to female Beagle dogs at a dose of 0.3 and 1 mg/kg. The data set is classed as ADME, organism-based, Canis lupus familiaris. Details: dose 1 mg/kg, route intravenous. The note with it: dog, in vivo.
The nature of data set [17]: Mean apparent volume of distribution at equilibrium after intravenous administration in rats at a dose of 1 and 3 mg/kg. It counts as ADME, organism-based. Set-up: dose 3 mg/kg, route intravenous. The note with it: rat, in vivo, read-out: Vss. A digest of the protocol:
as §3

Data set [18] is described as follows: Mean apparent volume of distribution at equilibrium after administration in female Beagle dogs at a dose of 0.3 and 1 mg kg-1 intravenously. It counts as ADME, organism-based, Canis lupus familiaris. Details: dose 1 mg kg-1, route intravenous. The note with it: dog, in vivo, iv, read-out: Vss.
Data set [19] in a line: Plasma clearance in wistar rats after intravenous administration of the compound at a dose of 0.3 mg/kg. It counts as ADME, organism-based. Details: dose 0.3 mg/kg, route intravenous. The note with it: rat. A digest of the protocol:
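Rats given 0.3 mg kg-1 iv in plasma/DMSO (99:1), 2 mL kg-1.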

T1 sequence (P00742 41-179 limits assumed): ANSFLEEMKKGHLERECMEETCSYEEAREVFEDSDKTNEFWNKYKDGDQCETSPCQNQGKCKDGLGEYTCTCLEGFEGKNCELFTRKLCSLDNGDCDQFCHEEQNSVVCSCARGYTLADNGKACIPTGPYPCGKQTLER
T1 sequence (P00742 235-488 limits assumed): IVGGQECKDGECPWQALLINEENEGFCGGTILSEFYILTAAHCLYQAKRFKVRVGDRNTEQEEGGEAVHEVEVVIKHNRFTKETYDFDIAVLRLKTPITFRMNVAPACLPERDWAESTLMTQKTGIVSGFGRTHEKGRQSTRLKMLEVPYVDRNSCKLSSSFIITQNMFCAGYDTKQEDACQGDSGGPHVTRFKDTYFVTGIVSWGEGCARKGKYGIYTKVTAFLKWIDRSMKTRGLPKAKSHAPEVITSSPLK

In general, bioavailability refers to the share of a dose that reaches the circulation, judged against a reference dose that is usually intravenous. As usually defined, the clearance is the rate of elimination divided by the concentration. The half-life is how long it takes for the measured level to halve. The low end stands for rapid decline, the high end for slow decline. By ED50 is commonly meant the dose at which the effect has come halfway, by size or by number of responders. Read a low ED50 as an effect at a small dose. The compound `O=C(NC[C@H]1CN(c2ccc(N3CCCC3=O)cc2)C(=O)O1)c1ccc(Cl)s1` gave a Concentration in the data set filed under Rattus norvegicus [1] of 2.8 µM. Further, in data set [2], the bioavailability came to 65%. The same compound showed a clearance in data set [3] of 2.83 mL/min/kg. The compound further had a half-life in data set [4] of 66 min. Further, in data set [5] (read-out: Fraction free drug in plasma), the fraction unbound is 0.002. In addition, the results for the 50% effective dose (ED50) in the data set with Rattus norvegicus [6] and in the data set with Rattus norvegicus [7] were greater than 30 mg/kg and 7 mg/kg, respectively. Besides, the Vd in data set [8] turned out to be 0.21 L/kg.

What is called IC50 is the concentration needed to halve the response being measured. `O=C(NC[C@H]1CN(c2ccc(N3CCSCC3)c(F)c2)C(=O)O1)c1cccs1` yielded an IC50 on Coagulation factor X [9] of 20 µM.

As to `Nc1cc(N2C[C@H](CNC(=O)c3ccc(Cl)s3)OC2=O)ccc1N1CCOCC1=O`, the Concentration in the data set filed under Rattus norvegicus [1] came to 0.49 µM; on Coagulation factor X [10], 0.3 µM.

Compound `Nc1cc(C(=O)NC[C@H]2CN(c3ccc(N4CCOCC4=O)cc3)C(=O)O2)sc1Cl` yielded an IC50 on Coagulation factor X [9] of 0.0085 µM.

For the compound `O=C(NC[C@H]1CN(c2ccc(N3CCOCC3=O)cc2)C(=O)O1)c1ccc(Cl)s1` [RIVAROXABAN], the Concentration in the data set filed under Rattus norvegicus [1] worked out at 0.3 µM; on Coagulation factor X [10], 0.23 µM. Also, the figures for the bioavailability in data set [2] and in [11] were 60% and 86%, respectively. The clearance in data set [12] was 6.67 mL/min/kg; in [13] it was 5 mL/min/kg. The “Fraction free drug in plasma” value in [5] is on record as 1.3%. The fraction unbound in [14] was found to be 0.104. In addition, the half-life in [15] and in data set [16] was 54 min in each case. In addition, the ED50 stood at 5 mg/kg in the data set on Rattus norvegicus [6] and 1 mg/kg in the data set on Rattus norvegicus [7]. In addition, the Vd in data set [17] stood at 0.3 L/kg; in [18], 0.4 L/kg.

Turning to `O=C(NC[C@H]1CN(c2ccc(N3CCOCC3=O)c(F)c2)C(=O)O1)c1ccc(Cl)s1`, the Concentration stood at 0.32 µM in the data set listed under Rattus norvegicus [1] and 0.17 µM on Coagulation factor X [10]. The compound further had a clearance in [19] of 18.2 mL/min/kg. For the same compound, in data set [4], the half-life was 18 min. For the same compound, the ED50 turned out to be 10 mg/kg with Rattus norvegicus [6] and 1 mg/kg with Rattus norvegicus [7]. Further, in data set [8], the Vd was 0.32 L/kg.

Take `O=C(NC[C@H]1CN(c2ccc(N3CCOCC3=O)c(C(F)(F)F)c2)C(=O)O1)c1ccc(Cl)s1`: the Concentration came out at 0.32 µM in the data set filed under Rattus norvegicus [1] and 0.26 µM on Coagulation factor X [10]. This compound gave a 50% effective dose (ED50) with Rattus norvegicus [7] of 3 mg/kg.

In the case of `N=C(N)COc1cccc(CN2CC3C(NC(=O)c4ccc(Cl)s4)C=CC[C@H]3C2=O)c1` (some centres not stated), at Coagulation factor X [9], half-maximal inhibition (IC50) required 0.12 µM.
